Columns and labels:
Format in all cases: functional
K562 [1] = experiment: Growth inhibition of human K562 cells after 48 hrs by sulforhodamine B assay; details: K562, 48 h
In short: (§1)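 NCI-60 panel screen. Cells were exposed for 48 h at five concentrations between 10 nM and 100 μM. Cellular protein was read by sulforhodamine B staining, and GI50 and total growth inhibition (TGI) concentrations were derived.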

LOX IMVI = experiment: Growth inhibition of human LOXIMVI cells at 10 uM after 48 hrs by sulforhodamine B assay relative to control; details: read-out: GI
In short: (§2)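 NCI-60 single-dose screen at 10 μM for 48 h. Percent growth inhibition was measured by sulforhodamine B staining of cellular protein.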

NCI-H522 = experiment: Growth inhibition of human NCI-H522 cells after 48 hrs by sulforhodamine B assay; details: NCI-H522, 48 h
In short: (§3)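 NCI-60 panel follow-up: five concentrations from 10 nM to 100 μM, 48 h exposure. Growth read by sulforhodamine B protein staining. GI50 derived from the concentration-response, with the concentration for total growth inhibition (TGI) also recorded when below 100 μM.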

A549 = experiment: Growth inhibition of human A549/ATCC cells after 48 hrs by sulforhodamine B assay; details: A549, 48 h; in short: as §1
HT-29 = experiment: Growth inhibition of human HT-29 cells at 10 uM after 48 hrs by sulforhodamine B assay relative to control; details: HT-29, 48 h, read-out: GI; in short: as §2
786-0 = experiment: Growth inhibition of human 786-0 cells after 48 hrs by sulforhodamine B assay; details: 786-0, 48 h; in short: as §1
NCI-H226 = experiment: Growth inhibition of human NCI-H226 cells after 48 hrs by sulforhodamine B assay; details: NCI-H226, 48 h; in short: as §3
OVCAR-3 [2] = experiment: Growth inhibition of human OVCAR3 cells at 10 uM after 48 hrs by sulforhodamine B assay relative to control; details: OVCAR-3, 48 h, read-out: GI
In short: (§4)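 NCI-60 human cancer cell line screen, single-dose pass: cells exposed to 10 μM for 48 h. Cellular protein content read out by sulforhodamine B staining, and growth inhibition expressed relative to untreated control.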

SF-268 = experiment: Growth inhibition of human SF268 cells at 10 uM after 48 hrs by sulforhodamine B assay relative to control; details: SF-268, 48 h, read-out: GI; in short: as §4
MOLT-4 = experiment: Growth inhibition of human MOLT4 cells at 10 uM after 48 hrs by sulforhodamine B assay relative to control; details: MOLT-4, 48 h, read-out: GI; in short: as §4
MDA-MB-231 = experiment: Growth inhibition of human MDA-MB-231 cells after 48 hrs by sulforhodamine B assay; details: MDA-MB-231, 48 h; in short: as §1
NCI-H460 = experiment: Growth inhibition of human NCI-H460 cells at 10 uM after 48 hrs by sulforhodamine B assay relative to control; details: NCI-H460, 48 h, read-out: GI; in short: as §4
SNB-19 = experiment: Growth inhibition of human SNB19 cells after 48 hrs by sulforhodamine B assay; details: SNB-19, 48 h; in short: as §3
Hs-578T [3] = experiment: Growth inhibition of human Hs 578T cells after 48 hrs by sulforhodamine B assay; in short: as §1
MCF7 = experiment: Growth inhibition of human MCF7 cells at 10 uM after 48 hrs by sulforhodamine B assay relative to control; details: MCF7, 48 h, read-out: GI; in short: as §2
SF-295 = experiment: Growth inhibition of human SF295 cells after 48 hrs by sulforhodamine B assay; details: SF-295, 48 h; in short: as §3
MDA-MB-468 = experiment: Growth inhibition of human MDA-MB-468 cells after 48 hrs by sulforhodamine B assay; details: MDA-MB-468, 48 h; in short: as §3
HOP-62 = experiment: Growth inhibition of human HOP62 cells after 48 hrs by sulforhodamine B assay; details: HOP-62, 48 h; in short: as §1
Hs-578T [4] = experiment: Growth inhibition of human Hs 578T cells at 10 uM after 48 hrs by sulforhodamine B assay relative to control; details: read-out: GI; in short: as §2
SNB-75 = experiment: Growth inhibition of human SNB75 cells at 10 uM after 48 hrs by sulforhodamine B assay relative to control; details: SNB-75, 48 h, read-out: GI
In short: (§5)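 NCI-60 human cancer cell line screen, single dose of 10 μM for 48 h. Cellular protein content read by sulforhodamine B staining; growth inhibition expressed relative to untreated control.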

OVCAR-8 [5] = experiment: Growth inhibition of human OVCAR8 cells after 48 hrs by sulforhodamine B assay; details: OVCAR-8, 48 h; in short: as §3
TK-10 [6] = experiment: Growth inhibition of human TK10 cells at 10 uM after 48 hrs by sulforhodamine B assay relative to control; details: TK-10, 48 h, read-out: GI; in short: as §5
OVCAR-3 [7] = experiment: Growth inhibition of human OVCAR3 cells after 48 hrs by sulforhodamine B assay; details: OVCAR-3, 48 h; in short: as §3
OVCAR-4 = experiment: Growth inhibition of human OVCAR4 cells after 48 hrs by sulforhodamine B assay; details: OVCAR-4, 48 h; in short: as §3
HOP-92 = experiment: Growth inhibition of human HOP92 cells after 48 hrs by sulforhodamine B assay; details: HOP-92, 48 h; in short: as §1
IGROV-1 = experiment: Growth inhibition of human IGROV1 cells after 48 hrs by sulforhodamine B assay; details: IGROV-1, 48 h; in short: as §1
K562 [8] = experiment: Growth inhibition of human K562 cells at 10 uM after 48 hrs by sulforhodamine B assay relative to control; details: K562, 48 h, read-out: GI; in short: as §2
NCI-H322M = experiment: Growth inhibition of human NCI-H322M cells at 10 uM after 48 hrs by sulforhodamine B assay relative to control; details: read-out: GI; in short: as §4
M14 = experiment: Growth inhibition of human M14 cells after 48 hrs by sulforhodamine B assay; details: M14, 48 h; in short: as §1
TK-10 [9] = experiment: Growth inhibition of human TK10 cells after 48 hrs by sulforhodamine B assay; details: TK-10, 48 h
In short: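 NCI-60 panel cells treated at five concentrations from 10 nM to 100 μM for 48 h. Read-out by sulforhodamine B protein stain. GI50 and total growth inhibition (TGI, if below 100 μM) taken from the concentration-response data.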

OVCAR-8 [10] = experiment: Growth inhibition of human OVCAR8 cells at 10 uM after 48 hrs by sulforhodamine B assay relative to control; details: OVCAR-8, 48 h, read-out: GI; in short: as §4
COLO 205 = experiment: Growth inhibition of human COLO205 cells at 10 uM after 48 hrs by sulforhodamine B assay relative to control; details: COLO 205, 48 h, read-out: GI; in short: as §2
NCI/ADR-RES = experiment: Growth inhibition of human NCI-ADR-RES cells after 48 hrs by sulforhodamine B assay; in short: as §3
KM12 = experiment: Growth inhibition of human KM12 cells at 10 uM after 48 hrs by sulforhodamine B assay relative to control; details: KM12, 48 h, read-out: GI; in short: as §2
NCI-H23 = experiment: Growth inhibition of human NCI-H23 cells at 10 uM after 48 hrs by sulforhodamine B assay relative to control; details: NCI-H23, 48 h, read-out: GI; in short: as §4

## COc1ccccc1S(=O)(=O)Nc1ccc2c(c1)CN(C)C(=O)N2
K562 [1]
  GI50: 4.6 µM
LOX IMVI
  inhibition of growth at 10 µM: 70.9%
NCI-H522
  GI50: 8.7 µM
A549
  GI50: 19.5 µM
HT-29
  inhibition of growth at 10 µM: 77.2%
786-0
  GI50: 12 µM
NCI-H226
  GI50: 14.1 µM
OVCAR-3 [2]
  inhibition of growth at 10 µM: 67.8%
SF-268
  inhibition of growth at 10 µM: 27.1%
MOLT-4
  inhibition of growth at 10 µM: 61.6%
MDA-MB-231
  GI50: 3.5 µM
NCI-H460
  inhibition of growth at 10 µM: 44.2%
SNB-19
  GI50: 4.8 µM
Hs-578T [3]
  GI50: 1.9 µM
  TGI: 63.1 µM
MCF7
  inhibition of growth at 10 µM: 78.5%
SF-295
  GI50: 13.5 µM
MDA-MB-468
  GI50: 1.5 µM
  TGI: 47.9 µM
HOP-62
  GI50: 2.5 µM
Hs-578T [4]
  inhibition of growth at 10 µM: 66.3%
SNB-75
  inhibition of growth at 10 µM: 82.5%
OVCAR-8 [5]
  GI50: 9.1 µM
TK-10 [6]
  inhibition of growth at 10 µM: 82.7%
OVCAR-3 [7]
  GI50: 4 µM
  TGI: 87.1 µM
OVCAR-4
  GI50: 6.3 µM
HOP-92
  GI50: 1.2 µM
  TGI: 70.8 µM
IGROV-1
  GI50: 6.3 µM
K562 [8]
  inhibition of growth at 10 µM: 71.4%
NCI-H322M
  inhibition of growth at 10 µM: 57.1%
M14
  GI50: 2.9 µM
TK-10 [9]
  GI50: 1.6 µM
  TGI: 58.9 µM
OVCAR-8 [10]
  inhibition of growth at 10 µM: 43.8%
COLO 205
  inhibition of growth at 10 µM: 61.6%
NCI/ADR-RES
  GI50: 17.4 µM
KM12
  inhibition of growth at 10 µM: 55%
NCI-H23
  inhibition of growth at 10 µM: 43.3%

## Cc1noc(C)c1-c1cc(O)cc(C(O)c2ccccc2)c1 (stereo not drawn)
K562 [1]
  GI50: 8.69 µM
LOX IMVI
  inhibition of growth at 10 µM: 72.7%
NCI-H522
  GI50: 27 µM
A549
  GI50: 22.4 µM
HT-29
  inhibition of growth at 10 µM: 65.4%
786-0
  GI50: 27.1 µM
NCI-H226
  GI50: 21.3 µM
OVCAR-3 [2]
  inhibition of growth at 10 µM: 53.3%
SF-268
  inhibition of growth at 10 µM: 28.5%
MOLT-4
  inhibition of growth at 10 µM: 41.3%
MDA-MB-231
  GI50: 3.92 µM
NCI-H460
  inhibition of growth at 10 µM: 32.8%
SNB-19
  GI50: 5.69 µM
Hs-578T [3]
  GI50: 1.93 µM
  TGI: 90.7 µM
MCF7
  inhibition of growth at 10 µM: 79.1%
SF-295
  GI50: 7.31 µM
MDA-MB-468
  GI50: 1.89 µM
  TGI: 40.6 µM
HOP-62
  GI50: 4.89 µM
Hs-578T [4]
  inhibition of growth at 10 µM: 66.3%
SNB-75
  inhibition of growth at 10 µM: 113%
OVCAR-8 [5]
  GI50: 8.33 µM
TK-10 [6]
  inhibition of growth at 10 µM: 87.4%
OVCAR-3 [7]
  GI50: 6.64 µM
OVCAR-4
  GI50: 6.35 µM
HOP-92
  GI50: 1.02 µM
  TGI: 72.9 µM
IGROV-1
  GI50: 23.2 µM
K562 [8]
  inhibition of growth at 10 µM: 57.9%
NCI-H322M
  inhibition of growth at 10 µM: 52.4%
M14
  GI50: 4.48 µM
TK-10 [9]
  GI50: 1.08 µM
OVCAR-8 [10]
  inhibition of growth at 10 µM: 61.4%
COLO 205
  inhibition of growth at 10 µM: 62.9%
NCI/ADR-RES
  GI50: 6.32 µM
KM12
  inhibition of growth at 10 µM: 46.9%
NCI-H23
  inhibition of growth at 10 µM: 31.9%
